Assay outcomes from PubChem BioAssay.
Calb FLC: C. albicans growth modulation with fluconazole | C. albicans CaCi-2 (fluconazole-resistant clinical isolate) + fluconazole, Alamar Blue growth, 48 h | 300,000 compounds, 0.57% hits | growth inhibition, % (concentration not given with the values) | AID 1979;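 active = growth inhibition above about 58% in most replicates, limit read from the data, passing the limit was not always enough; inconclusive = exactly half the replicates above a set limit; inactive = most replicates below a set limit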;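 note: all wells also contain fluconazole at 8 µg/ml as a sub-toxic cotreatment; 0% = median of DMSO wells and 100% = median of geldanamycin control wells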
NLRP3 yeast inh: NALP3 inhibition in yeast; 330,000 compounds, 0.39% hits; Yeast reconstituted NLRP3/ASC/caspase-1, beta-gal luminescence, 24 h; inhibition, % at 10 µM;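 active = inhibition of 50% or more; inactive = inhibition below 50%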;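 note: plate controls were induced DMSO wells for no effect and uninduced yeast grown without galactose for full effect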
L major viab: inhibitors of Leishmania major promastigote growth; Leishmania major promastigotes, resazurin fluorescence viability; inhibition, % at 10 µM; 200,000 compounds, 9% hits; in the data active = inhibition above about 50%;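 note: promastigotes grown with compound for 44 hours at 28 °C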
T cruzi inh: T. cruzi replication inhibition. 300,000 compounds, 1.4% hits. AID 1885. inhibition, % (test concentration not listed). T. cruzi beta-gal in NIH3T3, luminescence, 90 h;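 active = mean inhibition across valid replicates above about 55%, limit read from the data; inconclusive = mean below that limit but half or more replicates reach it; inactive = mean below it, under half of replicates reach it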;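 note: signal also drops with host cell toxicity which is not excluded here; 0% = plate median of DMSO wells and 100% = zero luminescence signal; higher percent means less beta-gal luminescence so fewer parasites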
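Incubation – ≥90 h infection period, 3 h prior cell attachment · System – NIH/3T3 fibroblasts plus reporter T. cruzi · Doses – compound pinned at 50 nL/well, DMSO · Read-out basis – percent inhibition of parasite-derived β-gal signal · Signal – luminescent β-galactosidase signal after 60 min lysis · Also added – 5000 T. cruzi trypomastigotes/well · Medium – Low-serum DMEM with 2% FBS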
NALP1 yeast inh: NALP1 inhibition; S. cerevisiae NALP1/ASC/caspase-1 growth, X-gal OD620, 72 h; inhibition, % at 10 µM; 280,000 compounds, 0.61% hits; AID 2071; in the data active = inhibition mostly above about 24%, no sharp cut-off; inactive = mostly below about 32%
PolyA inhibitor: yeast polyadenylation inhibition | S. cerevisiae SKY197-pL101 polyadenylation reporter, beta-gal luminescence; efflux-impaired pdr1/pdr3 knockout yeast; score 100 = 6 SD above DMSO | activity score, % at 12 µM | 300,000 compounds, 0.02% hits | AID 1875;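 active = lowest replicate activity score at least 50, where 100 means six control SD above control mean; inconclusive = lowest score under 50 but half or more replicates reach 50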;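 note: yeast exposed to compound for 9 h at 30 °C; higher score means more reporter readthrough which indicates perturbed polyadenylation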
Lmaj promast 1uM: L. major promastigote growth inhibition, 1 uM repeat. shares compounds with L major viab. resazurin fluorescence, 48 h. inhibition, % at 1 µM. 1,100 compounds, 13% hits;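 active = inhibition above about 50% in both repeat tests, limit read from the data; inconclusive = one repeat under the set limit, the other over it; inactive = both repeats under the set limit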
* = called active by the depositor; ? = inconclusive; nt = not tested or not shown. Many of the other results were omitted from the sample, so hits are more common in it than they were.

SMILES | Calb FLC | NLRP3 yeast inh | L major viab | T cruzi inh | NALP1 yeast inh | PolyA inhibitor | Lmaj promast 1uM
C#CCSc1nsc(SCC#C)c1C#N | -3 | 5 | 94* | -9 | 17 | -24 | -14
COc1ccc(C2=NN(C(C#N)c3ccc(OC)c(OC)c3)C(c3ccccc3)C2)cc1 (stereo unspecified) | -19 | 41 | 100* | 26 | -9 | -25 | nt
COc1ccc(-c2noc(N3CCC(C(=O)NC(C)c4ccccc4)CC3)n2)cc1 (stereo unspecified) | -9 | 2 | nt | 12 | 16 | -6 | nt
CCCNC(=O)c1noc2c1CCc1ccccc1-2 | -6 | 42 | 13 | -5 | 5 | 7 | nt
CC(C)(C)c1ccc(-c2ncccc2O)cc1 | 0 | 11 | 100* | nt | -11 | nt | 83*
O=C1NCC(c2ccccc2)C1C(=O)N/N=C\c1ccc(-c2ccc(Cl)c(Cl)c2)o1 (stereo unspecified) | -1 | 14 | 59* | 8 | -8 | -13 | -11
CCC(NC(=O)Nc1nnc(C(F)(F)F)s1)(C(F)(F)F)C(F)(F)F | ? | -4 | 101* | 62* | 13 | 0 | -7
COc1ccc(-c2oc3ccccc3c(=O)c2OC(C)=O)cc1 | 45 | 4 | 37 | 23 | 3 | -18 | nt
COc1ccc(CC(=O)NCC(=O)NC(Cc2ccccc2)C(=O)O)cc1 (stereo unspecified) | 9 | 18 | nt | -13 | -3 | 13 | nt
CN1C(=O)[C@@H]2[C@H](C1=O)[C@@H]1C(=O)Nc3ccccc3C(=O)N1[C@@H]2c1cccc(Br)c1 | -16 | 16 | nt | -10 | nt | -7 | nt
CN(C)CCOc1ccccc1Cc1ccccc1 | nt | 2 | 100* | -8 | 42 | 9 | 89*
C=CCN(c1ccccc1OC)S(=O)(=O)c1cccc(C(=O)OCC(=O)N2CCOCC2)c1 | nt | -1 | nt | nt | nt | nt | nt
Cc1ccc(Oc2ccc(NS(=O)(=O)c3cccc(C(=O)O)c3)cc2)cc1 | nt | 21 | nt | nt | nt | nt | nt
CCOC(=O)c1nc2cc3n(c(C)c-2c1C)C(C)C(CC)=C3C (stereo unspecified) | 3 | -14 | 99* | 50 | nt | 3 | 29
Cc1nccc(-c2ccc(-n3cnc4ccccc43)cc2)n1 | 2 | 26 | 62* | -12 | -3 | 1 | -10
O=C(CCl)Nc1cccc(-c2cnc3ccccc3n2)c1 | 0 | -4 | 100* | 38 | 22 | -24 | 77*
Cc1noc(/C=C/N(C)C)c1S(=O)(=O)N1CCCC(C(=O)Nc2ccccc2F)C1 (stereo unspecified) | 21 | 2 | nt | 8 | 23 | 6 | nt
CC1CCc2sc(C(=O)N/N=C/c3ccc([N+](=O)[O-])cc3)cc2C1 (stereo unspecified) | -4 | 13 | -1 | 8 | 41 | 12 | nt
Cc1ccccc1-n1nnnc1Sc1nnnn1-c1ccccc1 | nt | 47 | 100* | nt | 12 | nt | 19
CC(=O)NCCNc1ccc([N+](=O)[O-])cn1 | -9 | -3 | 62* | -11 | 32 | -3 | -16
Cc1onc(-c2c(Cl)cccc2Cl)c1C(=O)N1CCCc2ccccc21 | 25 | 19 | 92* | 1 | -20 | -17 | -20
O=C(NNS(=O)(=O)c1ccccc1F)c1ccccc1-n1cccc1 | 2 | 2 | nt | -9 | -7 | -4 | nt
COc1ccc(C2C3C(=O)N(Cc4ccccc4)C(=O)C3ON2c2ccccc2)c(OC)c1OC (stereo unspecified) | nt | 12 | 74* | nt | 8 | nt | -10
c1ccc(CN2CCN(C3=Nc4cccc5cccc3c45)CC2)cc1 | 3 | 16 | 98* | 34 | 1 | -24 | 46
COc1ccc(CN(C(=O)c2ccc(-c3ccccc3)[nH]2)C(C(=O)NC(C)(C)C)c2ccncc2)cc1 (stereo unspecified) | 18 | 24 | 93* | 59* | -3 | -16 | nt
Cn1/c(=N/N=C/c2ccccn2)sc2ccccc21 | nt | 17 | -1 | nt | 11 | nt | nt
CN1C(=O)c2ccccc2OC1(C)Cc1ccccc1 (stereo unspecified) | -4 | 17 | -7 | 11 | 39 | -17 | nt
